{"source": "ChEMBL document CHEMBL1821702", "about": "“8,8-Dimethyldihydroberberine with improved bioavailability and oral efficacy on obese and diabetic mouse models” (Bioorg Med Chem, 2010)", "key": {"[1]": {"organism": "Rattus norvegicus", "test": "Induction of AMPK phosphorylation in 2 hrs serum starved rat differentiated L6 myotubes after 1 hr", "summary_of_the_method": "(§1)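 Fully differentiated L6 myotubes were serum-starved 2 h, then treated 1 h across a dose series. Phospho-AMPK (Thr172) and phospho-ACC (Ser79) were detected by Western blot. Three independent experiments.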"}, "[2]": {"organism": "Rattus norvegicus", "test": "Induction of AMPK-dependent ACC phosphorylation in 2 hrs serum starved rat differentiated L6 myotubes after 1 hr", "summary_of_the_method": "as §1"}, "[3]": {"system": "L6", "test": "Cytotoxicity against rat L6 cells upto 10 uM after 24 hrs by MTT assay", "format": "cell-based", "conditions": "l6, 24 h", "summary_of_the_method": "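Differentiated L6 myoblasts were exposed to a concentration range of compounds for 24 h at 37 °C. MTT (5 mg/mL) was added for 3 h, formazan was dissolved in DMSO, and absorbance was read at 550 nm against 690 nm reference. Mean of three independent experiments ± SE.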"}}, "data": [{"smiles": "CCC1(CC)c2c(ccc(OC)c2OC)CC2=[N+]1CCc1cc3c(cc12)OCO3.[Cl-]", "note": "[8,8-Diethyldihydroberberine]", "values": [{"measurement": "Activity", "setting": "[1]", "value": "Dose-dependent effect"}, {"measurement": "Activity", "setting": "[2]", "value": "Dose-dependent effect"}, {"measurement": "Activity", "setting": "[3]", "value": "Toxic"}]}]}
